The text below walks through data of ChEMBL document CHEMBL5705892, “MK-2206, an allosteric Akt inhibitor, enhances antitumor efficacy by standard chemotherapeutic agents or molecular targeted drugs in vitro and in vivo” (Mol Cancer Ther, 2010).

The test system of one data set is NCI-H292. Put plainly: Antiproliferative activity against human NCI-H292 cells assessed as reduction in cell proliferation measured after 72 hrs by celltiter-glo assay. The class given is functional, cell-based. As to conditions: NCI-H292, 72 h. The method, boiled down:
(§1)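 Cells in RPMI 1640 with 10% heat-inactivated FBS at 37°C and 5% CO₂ were seeded at 2 to 3 × 10³ per well. […] Growth was read as cellular ATP by CellTiter-Glo.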
A general note: In ATP-based viability assays light output follows the ATP content of the culture.

The next data set has as its system NCI-N87. Put plainly: Synergistic antiproliferative activity against human NCI-N87 cells assessed as combination index at ED90 measured after 96 hrs in presence of lapatinib by celltiter-glo assay. The data set is classed as functional.
The target in data set [1] is RAC-alpha serine/threonine-protein kinase (Homo sapiens) (UniProt P31749). Put plainly: Inhibition of AKT in human HCC70 cells assessed as reduction in S6 phosphorylation at S240/S244 residues at 1 umol/L by Western blot analysis. The data set is classed as cell-based. To be noted: dose 1.0 µmol/L, time 3-24 hrs. Put shortly:
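HCC70 cells at ~70% confluence were exposed to 10 µmol/L lapatinib, 1 µmol/L MK-2206, or both, for 0, 3, 6, 12 or 24 h. Lysates were prepared in Triton X-100/Tris buffer (pH 7.5) with protease and phosphatase inhibitors. Immunoblots after SDS-PAGE and nitrocellulose transfer were probed for pAkt and pS6.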

The next data set deals with MCF7. Put plainly: Synergistic antiproliferative activity against human MCF7 cells assessed as combination index at ED50 measured after 72 hrs in presence of docetaxel by celltiter-glo assay. The class given is functional. Put shortly:
(§2)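 Cells grown in RPMI 1640 with 10% heat-inactivated FBS at 37°C, 5% CO₂. Seeded at 2 to 3 × 10³ per well; drugs added 24 h later. […] Viability read as cellular ATP by CellTiter-Glo. CI calculated by Chou–Talalay from median-effect plots at ED50, ED75 and ED90.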

The next data set relates to NCI-H1299. Kind of data set: Synergistic antiproliferative activity against human NCI-H1299 cells assessed as fold change in erlotinib IC50 at 1 umol/L measured after 72 hrs in presence of erlotinib by celltiter-glo assay relative to erlotinib alone. To be noted: dose 1 µmol/L. The data set is classed as functional.
Data set [2] concerns MDA-MB-468. Put plainly: Synergistic antiproliferative activity against human MDA-MB-468 cells assessed as combination index at ED75 treated 24 hrs prior to lapatinib and measured after 72 hrs by celltiter-glo assay. The class given is functional. As to conditions: time 96 hrs.
Data set [3] deals with NCI-H460. Kind of data set: Synergistic antiproliferative activity against human NCI-H460 cells assessed as combination index at ED50 measured after 72 hrs in presence of gemcitabine by celltiter-glo assay. The data set is classed as functional.
Data set [4] is described as follows: Toxicity in human NCI-H460 cells xenografted CD1 nude mouse assessed as body weight loss at 120 mg/kg, po administered 3 times per week for 2 weeks measured during compound dosing relative to control. The class given is organism-based. As to conditions: in vivo, 336 h. For orientation: In xenograft studies the graft and the host belong to different species.

In a further data set the test system is SK-OV-3. Kind of data set: Synergistic antiproliferative activity against lapatinib pretreated human SK-OV-3 cells assessed as combination index at ED90 measured after 72 hrs by celltiter-glo assay. The data set is classed as functional.
Data set [5] relates to MDA-MB-468. Kind of data set: Synergistic antiproliferative activity against human MDA-MB-468 cells assessed as combination index at ED75 measured after 72 hrs in presence of docetaxel by celltiter-glo assay. The class given is functional. The method, boiled down: as §2
Data set [6] in a line: Toxicity in human SK-OV-3 cells xenografted CB17/icr SCID mouse at 60 to 120 mg/kg, po administered 3 times per week for 2 weeks starting 2 hrs post lapatinib treatment and measured during compound dosing. The class given is organism-based. As to conditions: in vivo, 336 h, dose 60-120 mg/kg. The method, boiled down: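 SK-OV-3 cells in 50% Matrigel/PBS injected s.c. into flank of female C.B-17/ICR-scid mice; dosing began after 3 wk, randomized at mean tumour 0.13 cm³ (n = 5). Lapatinib 100 mg/kg p.o. in distilled water 5 d/wk for 2 wk; MK-2206 in 30% Captisol p.o. days 0, 2, 4, 7, 9, 11. Body weight and physical signs monitored.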

The test system of data set [7] is A2780. Put plainly: Cell cycle arrest in human A2780 cells assessed as increase in accumulation of cells at sub-G1 phase at 0.12 to 3 umol/L measured after 72 hrs in presence of carboplatin by propidium iodide staining based flow cytometry relative to control. To be noted: dose 0.12-3 µmol/L, at 0.12 to 3 µM. The class given is functional. For orientation: A flow cytometer gives signals particle by particle.

Data set [8] deals with MDA-MB-468. Kind of data set: Antiproliferative activity against human MDA-MB-468 cells assessed as reduction in cell proliferation measured after 72 hrs by celltiter-glo assay. The class given is functional, cell-based. To be noted: MDA-MB-468, 72 h. Put shortly:
as §1

For another data set, the system named is SK-BR-3. Kind of data set: Synergistic antiproliferative activity against human SK-BR-3 cells assessed as combination index at ED90 measured after 72 hrs in presence of lapatinib by celltiter-glo assay. The data set is classed as functional.
The next data set has as its system NCI-H1993. Kind of data set: Induction of apoptosis in human NCI-H1993 cells assessed as fold induction of capsase-3/7 activity measured after 24 to 48 hrs in presence of carboplatin by caspase-glo 3/7 assay. The data set is classed as functional. To be noted: time 24-48 hrs.
Data set [9] can be described thus: Toxicity in human NCI-H292 cells xenografted CD-1 mouse assessed as death at 360 mg/kg, po administered once a week for 2 weeks starting 2 hrs post-erlotinib treatment and measured during compound dosing. To be noted: in vivo, 336 h. The class given is organism-based. The method, boiled down:
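NCI-H292 cells in 50% Matrigel/PBS injected s.c. into flank of female CD1-nude mice; dosing began after 2 wk at mean tumour 0.2 cm³, n = 5/group. […] Body weight and signs monitored; treatment ended day 16.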

The test system of data set [10] is A2780. Kind of data set: Synergistic antiproliferative activity against human A2780 cells assessed as combination index at ED75 measured after 72 hrs in presence of carboplatin by celltiter-glo assay. The data set is classed as functional. The method, boiled down: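 Cells were seeded at 2–3 × 10³ per well in RPMI 1640 with 10% FBS. At 24 h, MK-2206 and the partner drug were added simultaneously at constant concentration ratios spanning each agent's IC₅₀, for 72 h. Growth was read as cellular ATP by CellTiter-Glo. CI was taken from median-effect plots of each agent alone and in combination (Chou–Talalay), at ED₅₀, ED₇₅ and ED₉₀.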

Data set [11] deals with NCI-H460. Kind of data set: Antitumor activity against human NCI-H460 cells xenografted in CD1 nude mouse assessed as reduction in tumor volume at 120 mg/kg, po administered 3 times per week for 2 weeks in presence of carboplatin by caliper method. The data set is classed as functional, organism-based. The method, boiled down:
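NCI-H460 cells were injected s.c. in Matrigel/PBS into CD1-nude mice (female in the carboplatin study). Mice were randomized at 0.2 cm³, n = 5. Carboplatin was given at 50 mg/kg or gemcitabine at 100 mg/kg, i.v. in saline, on days 0 and 7. MK-2206 (30% Captisol) was given at 120 mg/kg po on days 0, 2, 4, 7, 9, 11. Tumors measured by caliper twice weekly.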

The test system of the next data set is NCI-H23. Kind of data set: Synergistic antiproliferative activity against human NCI-H23 cells assessed as combination index at ED50 measured after 72 hrs in presence of erlotinib by celltiter-glo assay. The data set is classed as functional.
Data set [12] deals with NCI-H460. Put plainly: Synergistic antiproliferative activity against human NCI-H460 cells assessed as combination index at ED90 measured after 72 hrs in presence of 5-FU by celltiter-glo assay. The data set is classed as functional.
The target in data set [13] is RAC-alpha serine/threonine-protein kinase (Homo sapiens) (UniProt P31749). Kind of data set: Inhibition of AKT in human A-431 cells assessed as reduction in AKT phosphorylation at S473 residue at 5 umol/L measured after 5 hrs in presence of erlotinib by Western blot analysis. As to conditions: dose 5.0 µmol/L. The class given is cell-based. The method, boiled down:
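Cells were lysed in Tris-HCl pH 7.5, 150 mM NaCl, 1% Triton X-100 with protease and phosphatase inhibitors. Lysates were run on SDS-PAGE, transferred to nitrocellulose and probed with phospho-specific antibodies.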

Activity calls are given as the source filed them. No cut-off for these calls is given here.

Sequence of RAC-alpha serine/threonine-protein kinase (Homo sapiens) (P31749 whole entry): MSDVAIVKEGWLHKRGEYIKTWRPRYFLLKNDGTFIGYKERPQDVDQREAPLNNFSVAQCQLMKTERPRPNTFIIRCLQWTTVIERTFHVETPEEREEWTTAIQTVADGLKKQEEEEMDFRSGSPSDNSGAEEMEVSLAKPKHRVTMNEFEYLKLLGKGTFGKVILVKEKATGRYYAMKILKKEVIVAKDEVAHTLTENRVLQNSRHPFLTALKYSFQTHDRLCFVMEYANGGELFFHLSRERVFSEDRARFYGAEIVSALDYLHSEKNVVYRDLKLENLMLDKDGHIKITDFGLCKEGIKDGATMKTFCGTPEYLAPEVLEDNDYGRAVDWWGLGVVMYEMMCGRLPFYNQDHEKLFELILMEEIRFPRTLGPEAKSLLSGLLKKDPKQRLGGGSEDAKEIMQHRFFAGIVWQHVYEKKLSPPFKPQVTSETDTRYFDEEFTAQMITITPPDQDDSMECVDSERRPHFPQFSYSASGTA

In the case of `Cl.NC1(c2ccc(-c3nc4ccn5c(=O)[nH]nc5c4cc3-c3ccccc3)cc2)CCC1`, the IC50 with NCI-H292 was found to be 5.2 µM; in the data set with MDA-MB-468 [8], 2.6 µM. For the same molecule, the CI90 in the data set on NCI-N87 was 0.18; in the data set on SK-OV-3, 0.18; in the data set with SK-BR-3, 0.09; with NCI-H460 [12] it was 0.54. The inhibition result in [1] is “Dose-Dependent Effect”. Further, the CI50 is reported as 0.7 in the data set with MCF7, 0.33 in the data set on NCI-H460 [3] and 0.32 with NCI-H23. For the same molecule, in the data set with NCI-H1299, the “Ratio IC50” value is recorded as more than 7.9. Moreover, the figures for the CI75 in the data set on MDA-MB-468 [2], with MDA-MB-468 [5] and in the data set with A2780 [10] were 0.18, 0.8 and 0.43, respectively. The Activity is given as 7% in data set [4], “Non-Toxic” in [6], more than 40% with A2780 [7] and “Non-Toxic” in [9]. Moreover, in the data set with NCI-H1993, the “fold change (FC)” value was 1.2. Besides, in the data set on NCI-H460 [11], the result was Active. The inhibition entry in [13] was “Active”.

By IC50 is commonly meant the concentration needed to halve the response being measured.
